According to ChEMBL document CHEMBL3228006, “Orally active esters of cephalosporin antibiotics. 3. Synthesis and biological properties of aminoacyloxymethyl esters of 7-[D(-)-mandelamido]-3-[[(1-methyl-1H-tetrazol-5-yl)thio]methyl]-3-cephem-4-carboxylic acid” (J Med Chem, 1979):

What was measured:
Streptococcus pyogenes = assay: Antibacterial activity against Streptococcus pyogenes C203 infected in po dosed Swiss mouse assessed as protection against bacterial infection administered 1 to 5 hrs after bacterial infection; type: functional
Method in brief: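 Swiss white mice (13-15 g), groups of eight, infected ip with broth suspension of S. pyogenes C203 lethal to 100% of untreated mice in 24-48 h. Five groups per test received graduated oral doses at 1 and 5 h post-challenge. ED50 by Reed and Muench method from survivors at 7 days.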

[1] = Drug metabolism in mouse assessed as cefamandole level in urine using Micrococcus luteus ATCC 9341 as detecting organism at 17 mg/kg, po by disk-plate microbiology assay; type: ADME, organism-based; parameters: dose 17 mg/kg, route oral; settings: in vivo
Method in brief: (§1)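 Mice dosed orally at 17 mg/kg; cefamandole activity in blood or urine measured by disk-plate microbiological assay with Micrococcus luteus ATCC 9341 as detecting organism.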

[2] = Chemical stability of the compound in phosphate buffer at pH 4.5 assessed as hydrolysis up to 60 mins by paper electrophoresis analysis; type: physicochemical; settings: pH 4.5, 1 h
Method in brief: (§2)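 Ester dissolved in buffer (pH 2.5, 4.5 or 6.0) at 37 °C; samples taken at 0, 20, 40, 60 min and run on paper electrophoresis strips at 400 V in 0.1 M pyridine-acetate buffer for 2 h, steamed, dried, spots seen under UV. Extent of hydrolysis estimated approximately by comparing visual UV zone intensity of ester versus parent acid.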

[3] = Chemical stability of the compound in phosphate buffer at pH 6 assessed as hydrolysis after 20 mins by paper electrophoresis analysis; type: physicochemical; settings: for Stability: buffer, pH 6, 20 min; for degraded at 20 min: phosphate buffer, pH 6, read-out: Drug degradation; method in brief: as §2
[4] = Chemical stability of the compound in phosphate buffer at pH 2.5 assessed as hydrolysis up to 60 mins by paper electrophoresis analysis; type: physicochemical; settings: pH 2.5, 1 h; method in brief: as §2
[5] = Drug metabolism in mouse assessed as cefamandole level in small intestine using Micrococcus luteus ATCC 9341 as detecting organism at 17 mg/kg, po by disk-plate microbiology assay; type: ADME, organism-based; parameters: dose 17 mg/kg, route oral; settings: in vivo
Blood = assay: Drug metabolism in mouse assessed as cefamandole level in blood using Micrococcus luteus ATCC 9341 as detecting organism at 17 mg/kg, po by disk-plate microbiology assay; type: ADME, organism-based; parameters: dose 17 mg/kg, route oral; settings: in vivo; method in brief: as §1

Structure (SMILES)	ED50 (Streptococcus pyogenes)	Drug metabolism [1]	Stability [2]	Stability [3]	Stability [4]	Drug metabolism [5]	Drug metabolism (Blood)	degraded at 20 min [3]
Cl.Cn1nnnc1SCC1=C(C(=O)OCOC(=O)CN)N2C(=O)[C@@H](NC(=O)[C@H](O)c3ccccc3)[C@H]2SC1	20.4 mg/kg	metabolite_notdetected	Unstable	Unstable	Stable	metabolite_detected	metabolite_notdetected	–
CC(C)[C@H](N)C(=O)OCOC(=O)C1=C(CSc2nnnn2C)CS[C@@H]2[C@H](NC(=O)[C@H](O)c3ccccc3)C(=O)N12.Cl	14.3 mg/kg	metabolite_notdetected	Unstable	Unstable	Stable	metabolite_detected	metabolite_notdetected	–
CC(C)C[C@H](N)C(=O)OCOC(=O)C1=C(CSc2nnnn2C)CS[C@@H]2[C@H](NC(=O)[C@H](O)c3ccccc3)C(=O)N12.Cl	10.4 mg/kg	–	Unstable	Unstable	Stable	–	–	–
CC[C@H](C)[C@H](N)C(=O)OCOC(=O)C1=C(CSc2nnnn2C)CS[C@@H]2[C@H](NC(=O)[C@H](O)c3ccccc3)C(=O)N12.Cl	8.6 mg/kg	–	Unstable	Unstable	Stable	–	–	–
Cl.Cn1nnnc1SCC1=C(C(=O)OCOC(=O)[C@@H](N)Cc2ccccc2)N2C(=O)[C@@H](NC(=O)[C@H](O)c3ccccc3)[C@H]2SC1	15.3 mg/kg	–	Unstable	–	Stable	–	–	50%
COC(=O)[C@H](N)CC(=O)OCOC(=O)C1=C(CSc2nnnn2C)CS[C@@H]2[C@H](NC(=O)[C@H](O)c3ccccc3)C(=O)N12.Cl	25.2 mg/kg	metabolite_notdetected	Unstable	–	Stable	metabolite_detected	metabolite_notdetected	20%
Cn1nnnc1SCC1=C(C(=O)[O-])N2C(=O)[C@@H](NC(=O)[C@H](O)c3ccccc3)[C@H]2SC1.[Li+]	12 mg/kg	–	–	–	–	–	–	–
